Assay results taken from ChEMBL document CHEMBL2424622, “Development of amino-pyrimidine inhibitors of c-Jun N-terminal kinase (JNK): kinase profiling guided optimization of a 1,2,3-benzotriazole lead” (Bioorg Med Chem Lett, 2013).

Experiments:
[1] = target: MAP kinase-interacting serine/threonine-protein kinase 2 (Homo sapiens) (UniProt Q9HBH9); experiment: Competitive binding affinity to MKNK2 (unknown origin) at 10 uM in presence of ATP relative to control
Procedure, shortened: (§1)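 In vitro ATP-site competition binding assay across a diverse panel of 128 kinases, with compound tested at a single concentration. Kinase selectivity scores (S15) were calculated from the panel profiles.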

[2] = target: Proto-oncogene tyrosine-protein kinase ROS (Homo sapiens) (UniProt P08922); experiment: Competitive binding affinity to ROS1 (unknown origin) at 10 uM in presence of ATP relative to control; procedure, shortened: as §1
Sequence of Proto-oncogene tyrosine-protein kinase ROS (Homo sapiens) (P08922 whole entry): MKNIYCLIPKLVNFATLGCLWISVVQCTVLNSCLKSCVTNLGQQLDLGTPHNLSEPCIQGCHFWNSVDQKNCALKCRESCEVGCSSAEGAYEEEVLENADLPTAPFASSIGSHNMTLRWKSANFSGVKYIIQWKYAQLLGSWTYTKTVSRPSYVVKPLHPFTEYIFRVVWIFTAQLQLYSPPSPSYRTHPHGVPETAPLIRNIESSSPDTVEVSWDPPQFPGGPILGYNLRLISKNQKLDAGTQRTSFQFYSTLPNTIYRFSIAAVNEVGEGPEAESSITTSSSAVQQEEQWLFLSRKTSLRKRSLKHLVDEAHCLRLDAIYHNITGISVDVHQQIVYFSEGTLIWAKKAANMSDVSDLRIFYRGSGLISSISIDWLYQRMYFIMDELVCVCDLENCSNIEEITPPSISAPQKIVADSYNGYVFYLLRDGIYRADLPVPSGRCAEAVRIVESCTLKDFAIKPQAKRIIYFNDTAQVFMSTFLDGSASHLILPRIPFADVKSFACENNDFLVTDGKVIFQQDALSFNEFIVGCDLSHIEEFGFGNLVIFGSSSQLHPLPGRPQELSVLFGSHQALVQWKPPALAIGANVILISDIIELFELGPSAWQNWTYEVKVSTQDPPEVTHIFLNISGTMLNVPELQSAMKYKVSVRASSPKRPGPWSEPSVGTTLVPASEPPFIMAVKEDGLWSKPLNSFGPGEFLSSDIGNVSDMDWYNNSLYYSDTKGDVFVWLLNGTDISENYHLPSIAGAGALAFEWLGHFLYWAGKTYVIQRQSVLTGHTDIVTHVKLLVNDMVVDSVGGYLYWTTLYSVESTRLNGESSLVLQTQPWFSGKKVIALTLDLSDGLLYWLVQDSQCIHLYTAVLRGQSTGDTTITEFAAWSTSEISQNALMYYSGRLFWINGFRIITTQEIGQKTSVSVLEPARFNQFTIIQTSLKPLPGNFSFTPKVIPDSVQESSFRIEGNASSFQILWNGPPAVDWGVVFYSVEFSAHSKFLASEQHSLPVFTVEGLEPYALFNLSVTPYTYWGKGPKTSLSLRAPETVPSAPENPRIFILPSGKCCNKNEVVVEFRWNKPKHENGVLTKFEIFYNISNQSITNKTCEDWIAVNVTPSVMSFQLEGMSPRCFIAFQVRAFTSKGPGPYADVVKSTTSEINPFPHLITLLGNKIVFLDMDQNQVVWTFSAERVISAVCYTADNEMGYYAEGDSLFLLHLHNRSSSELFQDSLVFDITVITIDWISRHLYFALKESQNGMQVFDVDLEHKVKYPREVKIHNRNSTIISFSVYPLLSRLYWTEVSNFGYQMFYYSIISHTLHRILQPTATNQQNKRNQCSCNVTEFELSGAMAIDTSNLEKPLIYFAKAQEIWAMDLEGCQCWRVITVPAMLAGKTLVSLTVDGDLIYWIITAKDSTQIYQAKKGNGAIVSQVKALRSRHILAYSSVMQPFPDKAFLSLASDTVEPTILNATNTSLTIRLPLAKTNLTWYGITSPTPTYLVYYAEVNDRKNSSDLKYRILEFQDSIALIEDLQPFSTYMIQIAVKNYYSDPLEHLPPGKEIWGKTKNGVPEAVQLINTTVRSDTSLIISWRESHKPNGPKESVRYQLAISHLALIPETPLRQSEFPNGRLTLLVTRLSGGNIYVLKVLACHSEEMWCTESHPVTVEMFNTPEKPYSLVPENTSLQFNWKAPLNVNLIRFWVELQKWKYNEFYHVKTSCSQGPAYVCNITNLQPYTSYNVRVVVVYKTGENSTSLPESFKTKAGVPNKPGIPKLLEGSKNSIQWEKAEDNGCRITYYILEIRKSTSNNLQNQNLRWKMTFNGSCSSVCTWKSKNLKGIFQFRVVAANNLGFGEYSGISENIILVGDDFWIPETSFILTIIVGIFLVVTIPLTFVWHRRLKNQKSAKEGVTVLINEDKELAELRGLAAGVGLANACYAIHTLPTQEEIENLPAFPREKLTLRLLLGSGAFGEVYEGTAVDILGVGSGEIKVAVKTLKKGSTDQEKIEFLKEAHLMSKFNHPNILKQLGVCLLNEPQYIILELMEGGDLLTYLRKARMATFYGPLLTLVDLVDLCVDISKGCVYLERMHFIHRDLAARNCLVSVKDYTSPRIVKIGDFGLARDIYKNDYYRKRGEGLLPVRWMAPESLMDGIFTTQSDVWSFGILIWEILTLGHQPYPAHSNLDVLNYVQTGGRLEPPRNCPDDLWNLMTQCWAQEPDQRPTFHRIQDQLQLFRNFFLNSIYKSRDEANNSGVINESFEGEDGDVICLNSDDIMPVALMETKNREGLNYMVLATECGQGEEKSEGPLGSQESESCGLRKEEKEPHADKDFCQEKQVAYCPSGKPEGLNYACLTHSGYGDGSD

[3] = target: T1, Ephrin type-A receptor 8 (Homo sapiens) (UniProt P29322); experiment: Competitive binding affinity to EPHA8 (unknown origin) at 10 uM in presence of ATP relative to control
T1 sequence (whole entry): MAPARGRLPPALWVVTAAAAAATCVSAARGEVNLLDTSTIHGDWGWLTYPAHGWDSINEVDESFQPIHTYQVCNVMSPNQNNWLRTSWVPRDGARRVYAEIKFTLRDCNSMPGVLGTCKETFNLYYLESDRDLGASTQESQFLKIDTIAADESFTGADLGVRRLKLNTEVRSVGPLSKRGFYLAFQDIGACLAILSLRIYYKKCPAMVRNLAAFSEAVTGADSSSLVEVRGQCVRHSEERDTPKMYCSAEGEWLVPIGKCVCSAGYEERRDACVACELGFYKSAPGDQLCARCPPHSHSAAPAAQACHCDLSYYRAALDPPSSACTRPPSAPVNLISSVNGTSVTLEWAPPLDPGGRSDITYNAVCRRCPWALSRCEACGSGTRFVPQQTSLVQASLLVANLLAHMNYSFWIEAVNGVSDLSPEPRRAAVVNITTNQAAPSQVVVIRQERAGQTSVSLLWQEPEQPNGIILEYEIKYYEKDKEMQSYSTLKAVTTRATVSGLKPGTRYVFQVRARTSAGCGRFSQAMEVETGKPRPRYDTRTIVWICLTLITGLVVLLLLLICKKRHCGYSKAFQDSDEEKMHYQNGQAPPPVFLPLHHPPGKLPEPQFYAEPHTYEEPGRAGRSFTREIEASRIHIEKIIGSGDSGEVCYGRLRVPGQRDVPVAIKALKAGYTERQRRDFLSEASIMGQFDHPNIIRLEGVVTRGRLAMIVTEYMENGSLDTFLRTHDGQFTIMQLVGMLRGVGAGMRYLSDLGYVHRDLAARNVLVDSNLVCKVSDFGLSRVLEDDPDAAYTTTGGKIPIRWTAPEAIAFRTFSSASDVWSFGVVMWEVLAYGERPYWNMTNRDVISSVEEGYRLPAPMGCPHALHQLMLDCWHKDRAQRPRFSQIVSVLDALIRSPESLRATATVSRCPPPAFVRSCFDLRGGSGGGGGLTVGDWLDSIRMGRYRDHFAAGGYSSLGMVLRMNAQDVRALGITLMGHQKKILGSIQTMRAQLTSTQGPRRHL
Procedure, shortened: (§2)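 In vitro ATP-site competition binding assay, part of profiling against a diverse panel of 128 kinases. Each compound was tested at a single concentration of 10 µM. Kinome selectivity was summarized as S15 selectivity scores.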

[4] = target: Tyrosine-protein kinase Blk (Homo sapiens) (UniProt P51451); experiment: Competitive binding affinity to BLK (unknown origin) at 10 uM in presence of ATP relative to control
Sequence of Tyrosine-protein kinase Blk (Homo sapiens) (P51451 2-505 limits assumed): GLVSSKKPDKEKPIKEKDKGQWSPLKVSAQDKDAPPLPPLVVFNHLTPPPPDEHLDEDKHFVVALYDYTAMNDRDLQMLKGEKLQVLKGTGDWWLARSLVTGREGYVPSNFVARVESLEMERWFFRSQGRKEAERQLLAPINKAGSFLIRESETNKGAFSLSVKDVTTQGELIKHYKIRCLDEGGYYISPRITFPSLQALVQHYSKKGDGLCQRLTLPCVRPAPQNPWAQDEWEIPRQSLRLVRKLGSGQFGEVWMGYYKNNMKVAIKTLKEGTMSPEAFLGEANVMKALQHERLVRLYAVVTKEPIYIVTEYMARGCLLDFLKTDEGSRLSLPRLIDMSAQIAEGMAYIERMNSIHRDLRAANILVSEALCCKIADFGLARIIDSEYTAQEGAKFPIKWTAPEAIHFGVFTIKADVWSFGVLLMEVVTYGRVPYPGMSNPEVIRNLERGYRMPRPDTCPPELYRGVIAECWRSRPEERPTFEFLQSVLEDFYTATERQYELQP

[5] = target: Tyrosine-protein kinase JAK2 (Homo sapiens) (UniProt O60674); experiment: Competitive binding affinity to JAK2 kinase domain 2 (unknown origin) at 10 uM in presence of ATP relative to control; procedure, shortened: as §2
[6] = target: Protein-tyrosine kinase 2-beta (Homo sapiens) (UniProt Q14289); experiment: Competitive binding affinity to PTK2B (unknown origin) at 10 uM in presence of ATP relative to control; procedure, shortened: as §1
Sequence of Protein-tyrosine kinase 2-beta (Homo sapiens) (Q14289 whole entry, looked up): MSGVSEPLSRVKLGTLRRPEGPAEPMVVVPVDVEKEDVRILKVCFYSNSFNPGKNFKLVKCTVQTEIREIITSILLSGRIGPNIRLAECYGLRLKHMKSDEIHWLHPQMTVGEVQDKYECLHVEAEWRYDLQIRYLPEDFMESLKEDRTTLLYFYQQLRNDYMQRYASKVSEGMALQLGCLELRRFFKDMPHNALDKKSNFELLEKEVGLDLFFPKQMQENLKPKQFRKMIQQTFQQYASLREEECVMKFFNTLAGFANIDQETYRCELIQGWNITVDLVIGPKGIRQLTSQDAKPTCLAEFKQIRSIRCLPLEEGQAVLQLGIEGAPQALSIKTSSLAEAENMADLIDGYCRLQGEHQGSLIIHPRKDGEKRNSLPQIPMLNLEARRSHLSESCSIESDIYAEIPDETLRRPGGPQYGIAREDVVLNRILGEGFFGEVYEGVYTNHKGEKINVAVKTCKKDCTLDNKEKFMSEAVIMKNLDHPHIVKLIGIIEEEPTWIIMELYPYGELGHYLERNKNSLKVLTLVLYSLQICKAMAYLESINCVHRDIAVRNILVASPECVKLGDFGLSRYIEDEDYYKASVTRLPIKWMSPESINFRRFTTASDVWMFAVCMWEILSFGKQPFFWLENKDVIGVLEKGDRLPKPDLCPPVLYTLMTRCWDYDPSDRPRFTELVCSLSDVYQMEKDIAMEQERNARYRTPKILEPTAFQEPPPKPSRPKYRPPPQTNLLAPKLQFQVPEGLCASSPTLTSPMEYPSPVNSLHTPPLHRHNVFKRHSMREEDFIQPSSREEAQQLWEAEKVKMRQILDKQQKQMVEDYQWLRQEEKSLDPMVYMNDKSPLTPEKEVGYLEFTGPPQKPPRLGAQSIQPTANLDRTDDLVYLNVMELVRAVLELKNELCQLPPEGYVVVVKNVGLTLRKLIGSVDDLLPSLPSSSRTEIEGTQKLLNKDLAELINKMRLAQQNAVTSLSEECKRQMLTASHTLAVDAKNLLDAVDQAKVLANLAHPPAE

[7] = target: T2, Ephrin type-A receptor 3 (Homo sapiens) (UniProt P29320); experiment: Competitive binding affinity to EPHA3 (unknown origin) at 10 uM in presence of ATP relative to control; procedure, shortened: as §2
T2 sequence (whole entry): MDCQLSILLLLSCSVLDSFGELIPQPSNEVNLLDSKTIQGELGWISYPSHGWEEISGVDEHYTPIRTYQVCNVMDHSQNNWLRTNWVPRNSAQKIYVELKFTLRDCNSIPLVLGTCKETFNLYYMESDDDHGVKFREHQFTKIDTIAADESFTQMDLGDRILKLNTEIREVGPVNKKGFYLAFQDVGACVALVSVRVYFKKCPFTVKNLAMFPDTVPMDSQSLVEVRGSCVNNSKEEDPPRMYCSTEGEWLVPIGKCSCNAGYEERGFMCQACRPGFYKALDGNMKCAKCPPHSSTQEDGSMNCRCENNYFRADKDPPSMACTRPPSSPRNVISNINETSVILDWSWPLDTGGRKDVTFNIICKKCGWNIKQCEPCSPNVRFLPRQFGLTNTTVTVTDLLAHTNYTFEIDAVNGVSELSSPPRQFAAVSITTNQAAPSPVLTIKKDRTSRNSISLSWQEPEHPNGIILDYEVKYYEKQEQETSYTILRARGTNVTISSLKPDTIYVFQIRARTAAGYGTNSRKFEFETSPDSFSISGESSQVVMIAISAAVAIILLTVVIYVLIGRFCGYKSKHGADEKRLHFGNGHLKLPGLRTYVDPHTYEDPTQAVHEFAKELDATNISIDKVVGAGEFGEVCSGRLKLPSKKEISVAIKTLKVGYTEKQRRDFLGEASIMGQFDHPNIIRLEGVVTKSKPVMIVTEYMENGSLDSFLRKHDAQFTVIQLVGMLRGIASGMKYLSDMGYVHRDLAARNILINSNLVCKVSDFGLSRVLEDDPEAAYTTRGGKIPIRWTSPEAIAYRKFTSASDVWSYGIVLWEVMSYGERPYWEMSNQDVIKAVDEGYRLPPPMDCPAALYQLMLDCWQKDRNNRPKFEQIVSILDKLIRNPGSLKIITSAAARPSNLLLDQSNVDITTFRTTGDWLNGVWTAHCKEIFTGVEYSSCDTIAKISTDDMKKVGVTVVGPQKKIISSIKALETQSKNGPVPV

[8] = target: Tyrosine-protein kinase BTK (Homo sapiens) (UniProt Q06187); experiment: Competitive binding affinity to BTK (unknown origin) at 10 uM in presence of ATP relative to control
Sequence of Tyrosine-protein kinase BTK (Homo sapiens) (Q06187 whole entry): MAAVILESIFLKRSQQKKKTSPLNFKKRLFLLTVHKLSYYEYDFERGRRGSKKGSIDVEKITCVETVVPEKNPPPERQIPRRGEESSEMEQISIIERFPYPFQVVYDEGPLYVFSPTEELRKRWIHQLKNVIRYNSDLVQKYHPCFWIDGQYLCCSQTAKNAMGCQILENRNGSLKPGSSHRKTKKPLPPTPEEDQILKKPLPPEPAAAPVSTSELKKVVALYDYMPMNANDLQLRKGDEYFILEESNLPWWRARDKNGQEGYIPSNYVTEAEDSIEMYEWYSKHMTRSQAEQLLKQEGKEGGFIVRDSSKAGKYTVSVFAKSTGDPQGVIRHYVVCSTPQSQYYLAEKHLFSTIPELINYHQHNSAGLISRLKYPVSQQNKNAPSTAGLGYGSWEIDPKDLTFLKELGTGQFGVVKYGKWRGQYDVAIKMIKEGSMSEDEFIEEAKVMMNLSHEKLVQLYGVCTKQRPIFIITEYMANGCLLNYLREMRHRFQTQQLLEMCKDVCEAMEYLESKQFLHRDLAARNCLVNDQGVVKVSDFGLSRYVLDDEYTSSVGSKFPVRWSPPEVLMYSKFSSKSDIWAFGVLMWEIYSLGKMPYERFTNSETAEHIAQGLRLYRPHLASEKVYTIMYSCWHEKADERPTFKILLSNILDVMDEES

Sequence of MAP kinase-interacting serine/threonine-protein kinase 2 (Homo sapiens) (Q9HBH9 whole entry, looked up): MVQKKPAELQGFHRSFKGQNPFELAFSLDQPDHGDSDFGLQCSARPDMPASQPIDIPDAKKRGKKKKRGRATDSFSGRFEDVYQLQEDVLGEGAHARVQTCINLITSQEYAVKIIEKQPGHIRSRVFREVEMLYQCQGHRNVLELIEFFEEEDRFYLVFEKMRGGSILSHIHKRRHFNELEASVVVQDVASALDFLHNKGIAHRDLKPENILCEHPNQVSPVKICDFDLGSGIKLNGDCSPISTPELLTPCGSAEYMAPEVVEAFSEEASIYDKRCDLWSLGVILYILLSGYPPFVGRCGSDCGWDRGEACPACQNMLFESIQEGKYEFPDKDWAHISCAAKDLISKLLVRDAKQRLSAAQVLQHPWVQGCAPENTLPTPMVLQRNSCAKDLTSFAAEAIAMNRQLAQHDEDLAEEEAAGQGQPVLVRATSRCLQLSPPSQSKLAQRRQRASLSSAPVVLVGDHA

Structure (SMILES)	inhibition [1]	inhibition [2]	inhibition [3]	inhibition [4]	inhibition [5]	inhibition [6]	inhibition [7]	inhibition [8]
O[C@H]1CC[C@H](Nc2nccc(-n3ccc4ccccc43)n2)CC1	< 50%	< 50%	< 50%	< 50%	< 50%	< 50%	< 50%	< 50%
N[C@H]1CC[C@H](Nc2nccc(-n3nnc4ccccc43)n2)CC1	100%	< 50%	< 50%	99%	< 50%	< 50%	82%	< 50%
O[C@H]1CC[C@H](Nc2nccc(-n3nnc4ccccc43)n2)CC1	86%	< 50%	< 50%	88%	72%	< 50%	< 50%	< 50%
O[C@H]1CC[C@H](Nc2nccc(-n3ncc4ccccc43)n2)CC1	75%	< 50%	< 50%	< 50%	< 50%	< 50%	< 50%	< 50%
O=C([C@H]1CC[C@H](Nc2nccc(-n3nnc4ccccc43)n2)CC1)N1CCOCC1	97%	< 50%	< 50%	93%	< 50%	< 50%	< 50%	< 50%
O[C@H]1CC[C@H](Nc2nccc(-c3n[nH]c4ccccc34)n2)CC1	87%	< 50%	< 50%	92%	96%	77%	93%	< 50%
